Data from ChEMBL document CHEMBL3608261, “Metabolically programmed iron chelators” (Bioorg Med Chem, 2015).

How the values were obtained:
[1] = system: Sapajus apella; assay: Iron clearing efficiency in bile duct cannulated Cebus apella assessed as clearance of iron in bile at 75 umol/kg, po measured at 3 hrs intervals for up to 48 hrs relative to control; format: functional
[2] = Performance ratio, ratio of iron clearing efficiency in […] at 75 umol/kg, po to iron clearing efficiency in bile duct cannulated Sprague-Dawley rat at 300 umol/kg, po; format: functional
How it was run: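 Performance ratio = mean ICE in iron-overloaded Cebus apella (75 µmol/kg) divided by mean ICE in bile duct-cannulated rats (300 µmol/kg), by the same route.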

[3] = system: Rattus norvegicus; assay: Drug metabolism in Sprague-Dawley rat plasma assessed as parent compound and metabolite level at 300 umol/kg, sc after 4 hrs by HPLC analysis; format: ADME, organism-based; settings: in vivo
How it was run: (§1)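 Rats (male Sprague-Dawley, 250–350 g) were dosed sc once with the monosodium salt, 300 µmol/kg, three animals per time point up to 8 h. Plasma came from citrated cardiac blood; liver was frozen after CO2 euthanasia. Parent and metabolites were quantified by HPLC with UV at 310 nm against linear calibration curves (detection limit 0.25 µM, linear 1–1000 µM). Data are means.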

[4] = system: Rattus norvegicus; assay: Drug metabolism in Sprague-Dawley rat plasma assessed as parent compound and metabolite level at 300 umol/kg, sc after 8 hrs by HPLC analysis; format: ADME, organism-based; settings: in vivo, read-out: Drug metabolism; how it was run: as §1
[5] = system: Rattus norvegicus; assay: Drug metabolism in Sprague-Dawley rat liver assessed as (S)-4'-(5-carboxypentyloxy)-DADFT level at 300 umol/kg, sc after 0.5 to 1 hrs by HPLC analysis; format: ADME, organism-based; settings: in vivo
How it was run: (§2)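 Single sc injection in male Sprague-Dawley rats (250–350 g) of the monosodium salt at 300 µmol/kg, n=3 per time point, killed by CO2 at 0.5–8 h. Plasma came from citrated cardiac blood; organs were frozen. Homogenates were made 1:3 in 0.5 N HClO4, given a methanol rinse, held 30 min at −20 °C, centrifuged, diluted in pH 3.0 phosphate/CH3CN and filtered. RP-amide HPLC, UV 310 nm; values are means, nmol/g wet weight or µM.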

[6] = system: Rattus norvegicus; assay: Drug metabolism in Sprague-Dawley rat liver assessed as parent compound and metabolite level at 300 umol/kg, sc after 8 hrs by HPLC analysis; format: ADME, organism-based; settings: in vivo; how it was run: as §1
[7] = system: Rattus norvegicus; assay: Drug metabolism in Sprague-Dawley rat liver assessed as parent compound and (S)-4'-(3-carboxypropyloxy)-DADFT level at 300 umol/kg, sc after 8 hrs by HPLC analysis; format: ADME, organism-based; settings: in vivo; how it was run: as §2
[8] = system: Rattus norvegicus; assay: Drug metabolism in Sprague-Dawley rat plasma assessed as (S)-4'-(carboxymethoxy)-DADFT level at 300 umol/kg, sc after 8 hrs by HPLC analysis; format: ADME, organism-based; settings: in vivo; how it was run: as §2
[9] = system: Rattus norvegicus; assay: Drug metabolism in Sprague-Dawley rat kidney assessed as (S)-4'-(5-carboxypentyloxy)-DADFT level at 300 umol/kg, sc after 0.5 to 1 hrs by HPLC analysis; format: ADME, organism-based; settings: in vivo; how it was run: as §2
[10] = system: Rattus norvegicus; assay: Drug metabolism in Sprague-Dawley rat kidney assessed as (S)-4'-(3-carboxypropyloxy)-DADFT level at 300 umol/kg, sc after 0.5 to 1 hrs by HPLC analysis; format: ADME, organism-based; settings: in vivo; how it was run: as §2
[11] = system: Rattus norvegicus; assay: Drug metabolism in Sprague-Dawley rat kidney assessed as (S)-4'-(3-carboxypropyloxy)-DADFT level at 300 umol/kg, sc after 8 hrs by HPLC analysis; format: ADME, organism-based; settings: in vivo; how it was run: as §2
[12] = system: Rattus norvegicus; assay: Drug metabolism in Sprague-Dawley rat kidney assessed as (S)-4'-(carboxymethoxy)-DADFT level at 300 umol/kg, sc after 0.5 hrs by HPLC analysis; format: ADME, organism-based; settings: in vivo; how it was run: as §2
[13] = system: Rattus norvegicus; assay: Drug metabolism in Sprague-Dawley rat kidney assessed as (S)-4'-(carboxymethoxy)-DADFT level at 300 umol/kg, sc after 1 hr by HPLC analysis; format: ADME, organism-based; settings: in vivo; how it was run: as §2
[14] = system: Rattus norvegicus; assay: Drug metabolism in Sprague-Dawley rat kidney assessed as (S)-4'-(carboxymethoxy)-DADFT level at 300 umol/kg, sc after 2 hrs by HPLC analysis; format: ADME, organism-based; settings: in vivo; how it was run: as §2
[15] = system: Rattus norvegicus; assay: Drug metabolism in Sprague-Dawley rat kidney assessed as (S)-4'-(carboxymethoxy)-DADFT level at 300 umol/kg, sc after 8 hrs by HPLC analysis; format: ADME, organism-based; settings: in vivo; how it was run: as §2
[16] = system: Rattus norvegicus; assay: Drug metabolism in Sprague-Dawley rat heart assessed as parent compound level at 300 umol/kg, sc after 0.5 hrs by HPLC analysis; format: ADME, organism-based; settings: in vivo; how it was run: as §2
[17] = system: Rattus norvegicus; assay: Drug metabolism in Sprague-Dawley rat heart assessed as (S)-4'-(5-carboxypentyloxy)-DADFT level at 300 umol/kg, sc up to 8 hrs by HPLC analysis; format: ADME, organism-based; settings: in vivo; how it was run: as §2
[18] = system: Rattus norvegicus; assay: Drug metabolism in Sprague-Dawley rat heart assessed as (S)-4'-(3-carboxypropyloxy)-DADFT level at 300 umol/kg, sc after 0.5 to 1 hrs by HPLC analysis; format: ADME, organism-based; settings: in vivo; how it was run: as §2
[19] = system: Rattus norvegicus; assay: Drug metabolism in Sprague-Dawley rat heart assessed as (S)-4'-(carboxymethoxy)-DADFT level at 300 umol/kg, sc after 0.5 hrs by HPLC analysis; format: ADME, organism-based; settings: in vivo; how it was run: as §2
[20] = system: Rattus norvegicus; assay: Drug metabolism in Sprague-Dawley rat heart assessed as (S)-4'-(carboxymethoxy)-DADFT level at 300 umol/kg, sc after 1 hr by HPLC analysis; format: ADME, organism-based; settings: in vivo; how it was run: as §2
[21] = system: Rattus norvegicus; assay: Drug metabolism in Sprague-Dawley rat heart assessed as (S)-4'-(carboxymethoxy)-DADFT level at 300 umol/kg, sc after 2 to 8 hrs by HPLC analysis; format: ADME, organism-based; settings: in vivo; how it was run: as §2
[22] = system: Rattus norvegicus; assay: Drug metabolism in Sprague-Dawley rat pancreas assessed as parent compound level at 300 umol/kg, sc after 0.5 hrs by HPLC analysis; format: ADME, organism-based; settings: in vivo; how it was run: as §2
[23] = system: Rattus norvegicus; assay: Drug metabolism in Sprague-Dawley rat pancreas assessed as (S)-4'-(5-carboxypentyloxy)-DADFT level at 300 umol/kg, sc after 0.5 to 8 hrs by HPLC analysis; format: ADME, organism-based; settings: in vivo; how it was run: as §2
[24] = system: Rattus norvegicus; assay: Drug metabolism in Sprague-Dawley rat pancreas assessed as (S)-4'-(3-carboxypropyloxy)-DADFT level at 300 umol/kg, sc after 0.5 hrs by HPLC analysis; format: ADME, organism-based; settings: in vivo; how it was run: as §2
[25] = system: Rattus norvegicus; assay: Drug metabolism in Sprague-Dawley rat pancreas assessed as (S)-4'-(3-carboxypropyloxy)-DADFT level at 300 umol/kg, sc after 1 hr by HPLC analysis; format: ADME, organism-based; settings: in vivo; how it was run: as §2
[26] = system: Rattus norvegicus; assay: Drug metabolism in Sprague-Dawley rat pancreas assessed as (S)-4'-(5-carboxypentyloxy)-DADFT level at 300 umol/kg, sc after 4 to 8 hrs by HPLC analysis; format: ADME, organism-based; settings: in vivo; how it was run: as §2
[27] = system: Rattus norvegicus; assay: Drug metabolism in Sprague-Dawley rat pancreas assessed as (S)-4'-(3-carboxypropyloxy)-DADFT level at 300 umol/kg, sc after 4 to 8 hrs by HPLC analysis; format: ADME, organism-based; settings: in vivo; how it was run: as §2
[28] = system: Rattus norvegicus; assay: Drug metabolism in Sprague-Dawley rat pancreas assessed as (S)-4'-(carboxymethoxy)-DADFT level at 300 umol/kg, sc after 4 to 8 hrs by HPLC analysis; format: ADME, organism-based; settings: in vivo; how it was run: as §2
[29] = system: Rattus norvegicus; assay: Toxicity in Sprague-Dawley rat assessed as mortality at 384 umol/kg, po qd for 10 days; format: organism-based; settings: in vivo, 240 h
How it was run: (§3)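 Male Sprague-Dawley rats (n=5, 375–400 g) with normal iron stores, housed singly in metabolic cages and weighed daily. Drug given po by gavage as monosodium salt once daily for 10 days, dosed in the morning after overnight fast; fed ~3 h post-drug. Euthanized day 11; CBC, serum chemistries and 25 tissues/rat for outside histopathology; age-matched untreated controls.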

[30] = system: Rattus norvegicus; assay: Toxicity in Sprague-Dawley rat assessed as BUN level in blood at 384 umol/kg, po qd for 10 days; format: organism-based; settings: in vivo, 240 h
How it was run: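 Male Sprague-Dawley rats (n=5, 375–400 g) with normal iron stores were housed in metabolic cages. Drug was given po as the monosodium salt, once daily for 10 days at 384 µmol/kg/day. Rats were fasted overnight, dosed in the morning, and fed about 3 h post-drug. They were euthanized on day 11, and blood was taken for serum chemistry including BUN. Age-matched untreated rats served as controls.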

[31] = system: Rattus norvegicus; assay: Toxicity in Sprague-Dawley rat assessed as histopathology at 384 umol/kg, po qd for 10 days; format: organism-based; settings: in vivo, 240 h; how it was run: as §3
[32] = system: Rattus norvegicus; assay: Iron clearing efficiency in bile duct cannulated Sprague-Dawley rat assessed as clearance of iron in urine at 300 umol/kg, po measured at 3 hrs intervals for up to 48 hrs relative to control; format: functional
[33] = system: Rattus norvegicus; assay: Iron clearing efficiency in bile duct cannulated Sprague-Dawley rat assessed as clearance of iron in bile at 300 umol/kg, po measured at 3 hrs intervals for up to 48 hrs relative to control; format: functional
How it was run: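 Non-iron-overloaded male Sprague-Dawley rats (400–450 g) with cannulated bile ducts received 300 µmol/kg po or sc. […] Bile was sampled every 3 h for up to 48 h and urine at 24 h intervals. ICE = (treated minus control iron excretion) / theoretical output (2:1 ligand:Fe) × 100 over 48 h. Mean ± SEM.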

With `C[C@]1(C(=O)O)CSC(c2ccc(OCCCCCCO)cc2O)=N1` the Activity [1] was 90%, the Ratio [2] was 2.2 and the Drug metabolism [3] was “Not Active”. For the same molecule, the concentration [4] was 23 µM, the Drug metabolism [5] was “metabolite_detected” and the Drug metabolism [6] was “metabolite_detected”. For the same molecule, the Drug metabolism [7] was “metabolite_notdetected”, the Drug metabolism [8] was “metabolite_detected” and the Drug metabolism [9] was “metabolite_detected”. The Drug metabolism [10] was 300 nmol/g, the Drug metabolism [11] was “metabolite_notdetected” and the Drug metabolism [12] was 156 nmol/g. For the same molecule, the Drug metabolism [13] was 201 nmol/g, the Drug metabolism [14] was 161 nmol/g and the Drug metabolism [15] was 5 nmol/g. The Drug metabolism [16] was 26 nmol/g, the Drug metabolism [17] was “metabolite_notdetected” and the Drug metabolism [18] was 46 nmol/g. The Drug metabolism [19] was 17 nmol/g, the Drug metabolism [20] was 23 nmol/g and the Drug metabolism [21] was “metabolite_notdetected”. For the same molecule, the Drug metabolism [22] was < 5 nmol/g, the Drug metabolism [23] was “metabolite_notdetected” and the Drug metabolism [24] was 19 nmol/g. For the same molecule, the Drug metabolism [25] was 23 nmol/g, the Drug metabolism [26] was “metabolite_notdetected” and the Drug metabolism [27] was “metabolite_notdetected”. For the same molecule, the Drug metabolism [28] was “metabolite_notdetected”, the Activity [29] was “Non-toxic” and the Activity [30] was 20 mg/dL. For the same molecule, the Activity [31] was “Non-toxic”, the Activity [32] was 4% and the Activity [33] was 96%.
